# Assay results reported in ChEMBL document CHEMBL1135421, “2-(Anilinomethyl)imidazolines as alpha1 adrenergic receptor agonists: the discovery of alpha1a subtype selective 2'-alkylsulfonyl-substituted analogues” (J Med Chem, 2002).
# Legend:
# [1] = target: T1, Alpha-2C adrenergic receptor (Homo sapiens) (UniProt P18825); experiment: Agonist potency at Alpha-2C adrenergic receptor assayed in CHO cells expressing human Alpha-2C adrenergic receptor; assay type: functional, cell-based
# T1 sequence (whole entry): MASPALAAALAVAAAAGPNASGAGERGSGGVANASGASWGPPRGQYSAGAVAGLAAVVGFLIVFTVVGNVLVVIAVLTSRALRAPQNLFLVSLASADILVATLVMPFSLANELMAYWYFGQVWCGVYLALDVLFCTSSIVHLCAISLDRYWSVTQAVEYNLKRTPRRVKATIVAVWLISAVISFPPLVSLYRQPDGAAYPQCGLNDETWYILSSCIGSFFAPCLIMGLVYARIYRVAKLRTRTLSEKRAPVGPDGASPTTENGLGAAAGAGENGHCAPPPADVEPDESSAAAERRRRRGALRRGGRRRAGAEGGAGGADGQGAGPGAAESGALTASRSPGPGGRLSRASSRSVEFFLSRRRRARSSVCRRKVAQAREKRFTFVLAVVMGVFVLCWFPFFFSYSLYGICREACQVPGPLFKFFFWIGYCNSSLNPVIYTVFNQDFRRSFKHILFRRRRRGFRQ
# [2] = target: T2, Alpha-1D adrenergic receptor (Homo sapiens) (UniProt P25100); experiment: (§1) Agonist potency at Alpha-1D adrenergic receptor assayed in rat-1 fibroblasts expressing human alpha1d; assay type: functional
# T2 sequence (whole entry): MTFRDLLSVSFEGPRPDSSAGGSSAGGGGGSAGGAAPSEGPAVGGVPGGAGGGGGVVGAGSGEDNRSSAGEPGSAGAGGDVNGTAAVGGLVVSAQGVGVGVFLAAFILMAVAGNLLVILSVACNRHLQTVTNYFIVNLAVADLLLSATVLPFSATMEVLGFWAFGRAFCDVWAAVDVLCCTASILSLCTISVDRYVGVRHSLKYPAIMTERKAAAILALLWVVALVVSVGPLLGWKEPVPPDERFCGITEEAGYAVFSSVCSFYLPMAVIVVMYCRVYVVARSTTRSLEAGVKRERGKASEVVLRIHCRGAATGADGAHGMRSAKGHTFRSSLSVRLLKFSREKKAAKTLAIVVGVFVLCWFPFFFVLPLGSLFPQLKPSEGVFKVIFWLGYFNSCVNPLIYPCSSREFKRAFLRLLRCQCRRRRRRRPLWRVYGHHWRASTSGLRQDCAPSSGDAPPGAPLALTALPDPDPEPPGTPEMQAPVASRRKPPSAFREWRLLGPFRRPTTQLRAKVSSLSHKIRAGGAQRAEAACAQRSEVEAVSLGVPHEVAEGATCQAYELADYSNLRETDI
# Summary of the method: (§2)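 Rat-1 fibroblasts expressing human α1a/α1b/α1d, grown in DMEM with 10% heat-inactivated FBS and 0.6 mg/mL G418, plated 6000 cells/well and cultured 48 h at 37 °C. Loaded 2 h at 37 °C with Calcium Green (4 μM), 0.2% pluronic acid and 2.5 mM probenecid in HEPES buffer pH 7.4. FLIPR read at room temperature: 10 s baseline, then 50 s after compound. 11-point curves as % of 40 μM phenylephrine response, top concentration typically 5 μM.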
# [3] = target: T2, Alpha-1D adrenergic receptor (Homo sapiens); experiment: Efficacy as percent maximal effect observed for nonselective agonist phenylephrine in rat-1 fibroblasts expressing human Alpha-1D adrenergic receptor; assay type: functional; summary of the method: as §2
# [4] = target: T3, Alpha-1A adrenergic receptor (Homo sapiens, UniProt P35348); experiment: Agonist potency at Alpha-1A adrenoceptors assayed in rat-1 fibroblasts expressing human Alpha-1A; assay type: functional; summary of the method: as §2
# T3 sequence (P35348 whole entry): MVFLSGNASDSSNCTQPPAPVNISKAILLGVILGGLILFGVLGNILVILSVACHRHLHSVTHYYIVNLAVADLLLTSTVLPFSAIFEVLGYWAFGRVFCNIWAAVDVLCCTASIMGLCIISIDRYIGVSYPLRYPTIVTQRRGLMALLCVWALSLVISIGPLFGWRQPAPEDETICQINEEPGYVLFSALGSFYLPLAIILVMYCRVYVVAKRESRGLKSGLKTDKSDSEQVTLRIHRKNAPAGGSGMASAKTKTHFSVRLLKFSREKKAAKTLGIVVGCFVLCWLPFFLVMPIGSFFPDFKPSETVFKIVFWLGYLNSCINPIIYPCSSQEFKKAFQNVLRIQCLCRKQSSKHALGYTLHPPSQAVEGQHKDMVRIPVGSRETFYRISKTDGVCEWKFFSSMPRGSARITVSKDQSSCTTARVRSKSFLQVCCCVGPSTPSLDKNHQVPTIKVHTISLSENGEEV
# [5] = target: T4, Alpha-1A adrenergic receptor (Homo sapiens) (UniProt P35348); experiment: Efficacy as % of the maximal effect observed for nonselective agonist phenylephrine in rat-1 fibroblasts expressing human alpha1; assay type: functional; summary of the method: as §2
# T4 sequence (whole entry): T3 sequence (P35348 whole entry)
# [6] = target: T1, Alpha-2C adrenergic receptor (Homo sapiens); experiment: Efficacy as percentage of the maximal effect observed for nonselective agonist UK-14304 in CHO cells expressing human Alpha-2A adrenergic receptor; assay type: functional, cell-based
# Summary of the method: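 Human α2A receptor in CHO cells, cAMP assay. Cells were preincubated with compound or UK14304 for 30 min at 37 °C with IBMX 300 μM. […] Efficacy is relative to the UK14304 maximum.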
# [7] = target: T3, Alpha-1A adrenergic receptor; experiment: Agonist potency at Alpha-1 adrenergic receptor assayed in rat-1 fibroblasts expressing human Alpha-1 adrenergic receptor; assay type: functional
# Summary of the method: (§3)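 Human α1a, α1b or α1d receptors expressed in Rat-1 fibroblasts (DMEM, 10% heat-inactivated FBS, 0.6 mg/mL G418). Cells were plated at 6000/well and grown 48 h at 37 °C. They were loaded 2 h at 37 °C with Calcium Green (4 μM), pluronic acid 0.2% and probenecid 2.5 mM in HEPES buffer pH 7.4, then read by FLIPR at room temperature: 10 s baseline, 50 s after compound. 11-point curves were expressed as % of the 40 μM phenylephrine response; top concentration typically 5 μM.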
# [8] = target: T5, Alpha-1D adrenergic receptor (Homo sapiens, UniProt P25100); experiment: Agonist potency at aAlpha-1D adrenergic receptor assayed in rat-1 fibroblasts expressing human Alpha-1D adrenergic receptor; assay type: functional; summary of the method: as §3
# T5 sequence (P25100 whole entry): T2 sequence (whole entry)
# [9] = target: T5, Alpha-1D adrenergic receptor; experiment: as §1; assay type: functional; summary of the method: as §3
# [10] = target: T3, Alpha-1A adrenergic receptor; experiment: Agonist potency at Alpha-1 adrenergic receptor assayed in rat-1 fibroblasts expressing human Alpha-1A; assay type: functional; summary of the method: as §3
smiles,measurement,setting,value
CCCS(=O)(=O)c1ccccc1NCC1=NCCN1,pEC5,[1],5.5
same,pEC5,[2],< 4
CSc1c(F)cccc1NCC1=NCCN1,Max,[3],59%
COc1ccc(SC)c(NCC2=NCCN2)c1,Max,[3],91%
CSc1cc(F)ccc1NCC1=NCCN1,Max,[3],75%
CSc1ccc(C)cc1NCC1=NCCN1,Max,[3],107%
CSc1ccccc1NCC1=NCCN1,Max,[3],55%
same,EC50,[4],4.57 nM
CS(=O)(=O)c1c(F)cccc1NCC1=NCCN1,Max,[5],93%
CC(C)S(=O)(=O)c1ccccc1NCC1=NCCN1,Max,[6],14%
CSc1ccc(C(F)(F)F)cc1NCC1=NCCN1,Max,[3],58%
CCSc1ccccc1NCC1=NCCN1,Max,[3],34%
CS(=O)(=O)c1cc(F)ccc1NCC1=NCCN1,EC50,[7],437 nM
same,EC50,[8],> 100000 nM
CSc1ccc(Cl)cc1NCC1=NCCN1,Max,[3],106%
CS(=O)(=O)c1ccccc1NCC1=NCCN1,EC50,[9],> 100000 nM
same,EC50,[10],56.2 nM
C[S+]([O-])c1ccccc1NCC1=NCCN1 (stereo not given),EC50,[9],> 100000 nM
same,EC50,[10],490 nM
CSc1ccc(F)cc1NCC1=NCCN1,Max,[3],107%
